Reference: ChEMBL document CHEMBL4428053, “Application of a Parallel Synthetic Strategy in the Discovery of Biaryl Acyl Sulfonamides as Efficient and Selective NaV1.7 Inhibitors” (J Med Chem, 2016)
pIC50, pKi: −log10 of the molar value. Active and inactive are the calls of the source. No cut-off for these calls is given here.

Experiments:
[1] = target: Sodium channel protein type 5 subunit alpha (Homo sapiens, UniProt Q14524); test: Inhibition of human Nav1.5 expressed in HEK293 cells incubated for 3 to 5 mins at -50 mV holding potential by electrophysiology assay; assay type: cell-based
[2] = Clearance in Harlan rat at 1 mg/kg, iv by LC-MS/MS analysis; assay type: ADME, organism-based; settings: in vivo
Method in brief: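 Male fed rats. The IV dose was given in 100% DMSO. The oral dose was given in 1% Tween 80, 2% HPMC, 97% water/NaOH (pH 8.5).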

[3] = Protein binding in rat plasma at 5 uM after 45 mins by LC-MS/MS analysis; assay type: ADME, cell-free; settings: read-out: PPB
in vitro [4] = settings: human, liver microsomes
in vitro [5] = settings: rat, liver microsomes
[6] = target: T1, Sodium channel protein type 9 subunit alpha (Homo sapiens, UniProt Q15858); test: Inhibition of human Nav1.7 expressed in HEK293 cells at 5 uM incubated for 3 to 5 mins at -125 mV holding potential by electrophysiology assay relative to control; assay type: cell-based
[7] = target: T1, Sodium channel protein type 9 subunit alpha; test: Inhibition of human Nav1.7 expressed in HEK293 cells incubated for 3 to 5 mins at -125 mV holding potential by electrophysiology assay; assay type: cell-based
Target sequence in this assay (Q15858 whole entry): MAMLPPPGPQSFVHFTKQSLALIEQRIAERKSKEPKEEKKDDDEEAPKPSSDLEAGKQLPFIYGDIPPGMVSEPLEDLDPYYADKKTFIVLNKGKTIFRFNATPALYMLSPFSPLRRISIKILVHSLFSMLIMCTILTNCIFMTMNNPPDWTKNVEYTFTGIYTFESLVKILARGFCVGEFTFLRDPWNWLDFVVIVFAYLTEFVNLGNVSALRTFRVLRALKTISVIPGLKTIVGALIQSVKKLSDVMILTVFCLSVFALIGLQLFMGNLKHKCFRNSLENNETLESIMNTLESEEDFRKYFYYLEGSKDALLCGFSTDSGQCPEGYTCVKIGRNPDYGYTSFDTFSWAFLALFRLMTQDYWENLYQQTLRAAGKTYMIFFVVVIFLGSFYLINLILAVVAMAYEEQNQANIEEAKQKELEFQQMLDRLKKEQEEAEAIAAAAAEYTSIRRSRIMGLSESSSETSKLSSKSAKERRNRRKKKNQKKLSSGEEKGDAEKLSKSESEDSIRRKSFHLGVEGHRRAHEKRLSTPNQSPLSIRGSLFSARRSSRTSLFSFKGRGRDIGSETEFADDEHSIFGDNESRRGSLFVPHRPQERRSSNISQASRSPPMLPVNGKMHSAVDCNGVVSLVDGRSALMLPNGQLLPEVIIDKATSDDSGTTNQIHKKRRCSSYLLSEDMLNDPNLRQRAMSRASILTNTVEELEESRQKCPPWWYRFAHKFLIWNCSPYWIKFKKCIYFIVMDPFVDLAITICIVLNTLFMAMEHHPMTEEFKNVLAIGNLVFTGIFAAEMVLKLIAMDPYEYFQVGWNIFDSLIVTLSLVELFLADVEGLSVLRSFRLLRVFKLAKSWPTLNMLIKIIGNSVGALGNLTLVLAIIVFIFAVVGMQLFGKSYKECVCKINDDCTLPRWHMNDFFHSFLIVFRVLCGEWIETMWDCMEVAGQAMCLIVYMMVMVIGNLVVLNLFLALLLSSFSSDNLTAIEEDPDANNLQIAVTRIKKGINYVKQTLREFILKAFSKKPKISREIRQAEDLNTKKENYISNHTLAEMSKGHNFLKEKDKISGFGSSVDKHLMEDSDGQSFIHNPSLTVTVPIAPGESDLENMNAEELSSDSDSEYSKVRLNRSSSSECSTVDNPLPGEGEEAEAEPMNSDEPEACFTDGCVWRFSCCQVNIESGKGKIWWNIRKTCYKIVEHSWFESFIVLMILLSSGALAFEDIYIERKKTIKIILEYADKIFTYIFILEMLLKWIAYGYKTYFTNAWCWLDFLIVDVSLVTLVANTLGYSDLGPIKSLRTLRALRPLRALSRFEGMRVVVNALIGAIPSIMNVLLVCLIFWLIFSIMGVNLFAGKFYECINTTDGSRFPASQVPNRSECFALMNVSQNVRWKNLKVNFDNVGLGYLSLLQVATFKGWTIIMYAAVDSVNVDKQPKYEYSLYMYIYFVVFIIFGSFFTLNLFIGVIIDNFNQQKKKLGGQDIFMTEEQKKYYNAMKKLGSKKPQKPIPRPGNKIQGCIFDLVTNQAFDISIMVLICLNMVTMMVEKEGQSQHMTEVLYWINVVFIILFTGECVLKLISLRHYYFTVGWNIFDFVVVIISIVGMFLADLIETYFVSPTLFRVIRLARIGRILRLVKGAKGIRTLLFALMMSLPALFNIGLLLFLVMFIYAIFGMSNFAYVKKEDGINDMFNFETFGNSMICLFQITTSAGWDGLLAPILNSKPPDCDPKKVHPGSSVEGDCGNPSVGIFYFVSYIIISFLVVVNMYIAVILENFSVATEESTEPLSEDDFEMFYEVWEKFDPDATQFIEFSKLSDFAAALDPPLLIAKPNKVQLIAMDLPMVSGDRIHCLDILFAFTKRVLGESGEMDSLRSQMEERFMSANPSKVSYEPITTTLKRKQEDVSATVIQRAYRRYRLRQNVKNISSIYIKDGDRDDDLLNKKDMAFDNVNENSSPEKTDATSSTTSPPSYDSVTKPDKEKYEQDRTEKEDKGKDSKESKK

[8] = target: Voltage-gated inwardly rectifying potassium channel KCNH2 (Homo sapiens, UniProt Q12809)
Mus musculus = test: In vivo inhibition of Nav1.7 in C57BL/6 mouse assessed as reduction in histamine-induced scratching bouts at 30 mg/kg, po administered 4 hrs prior to histamine challenge measured for 15 mins; assay type: functional, organism-based
Method in brief: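 Mice were dosed orally with vehicle, diphenhydramine (30 mg/kg, n = 8) or test article at 30 (n = 9), 100 (n = 10) or 300 (n = 10) mg/kg; vehicle n = 12. All groups received histamine intradermally. Total scratch bouts were counted, with unbound plasma concentration reported per dose. Statistics: one-way ANOVA with Dunnett's test versus vehicle.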

Voltage-gated inwardly rectifying potassium channel KCNH2, sequence (Q12809 whole entry): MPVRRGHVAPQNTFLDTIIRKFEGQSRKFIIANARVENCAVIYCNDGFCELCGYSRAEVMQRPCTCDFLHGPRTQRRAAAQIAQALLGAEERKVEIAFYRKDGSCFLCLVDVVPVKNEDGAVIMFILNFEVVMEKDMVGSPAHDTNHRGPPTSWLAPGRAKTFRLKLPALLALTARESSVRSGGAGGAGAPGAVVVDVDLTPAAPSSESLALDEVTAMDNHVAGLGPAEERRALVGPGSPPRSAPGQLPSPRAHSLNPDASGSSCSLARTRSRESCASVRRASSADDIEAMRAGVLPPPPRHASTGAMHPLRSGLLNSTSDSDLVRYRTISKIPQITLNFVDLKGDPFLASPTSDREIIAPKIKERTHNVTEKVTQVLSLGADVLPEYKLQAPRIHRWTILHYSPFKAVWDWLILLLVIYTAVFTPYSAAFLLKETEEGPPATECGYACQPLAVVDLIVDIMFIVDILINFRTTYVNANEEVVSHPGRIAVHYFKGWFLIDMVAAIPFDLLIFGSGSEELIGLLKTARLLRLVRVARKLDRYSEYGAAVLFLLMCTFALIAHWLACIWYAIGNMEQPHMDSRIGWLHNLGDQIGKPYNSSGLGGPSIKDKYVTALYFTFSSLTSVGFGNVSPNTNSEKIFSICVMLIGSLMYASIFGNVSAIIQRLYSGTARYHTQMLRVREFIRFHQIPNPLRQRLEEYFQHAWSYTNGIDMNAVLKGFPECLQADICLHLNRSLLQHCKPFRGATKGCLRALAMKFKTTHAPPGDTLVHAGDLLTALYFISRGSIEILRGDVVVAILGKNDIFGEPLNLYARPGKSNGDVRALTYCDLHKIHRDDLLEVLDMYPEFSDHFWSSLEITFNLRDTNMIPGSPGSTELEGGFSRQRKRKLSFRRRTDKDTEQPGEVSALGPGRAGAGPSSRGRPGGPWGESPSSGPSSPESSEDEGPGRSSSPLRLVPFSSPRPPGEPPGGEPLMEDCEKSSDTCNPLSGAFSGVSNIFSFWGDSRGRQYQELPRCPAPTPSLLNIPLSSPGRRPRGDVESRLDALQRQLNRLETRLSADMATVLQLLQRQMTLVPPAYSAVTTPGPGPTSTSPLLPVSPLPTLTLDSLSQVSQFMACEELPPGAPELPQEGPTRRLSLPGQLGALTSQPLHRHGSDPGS
Sodium channel protein type 5 subunit alpha, sequence (Q14524 whole entry): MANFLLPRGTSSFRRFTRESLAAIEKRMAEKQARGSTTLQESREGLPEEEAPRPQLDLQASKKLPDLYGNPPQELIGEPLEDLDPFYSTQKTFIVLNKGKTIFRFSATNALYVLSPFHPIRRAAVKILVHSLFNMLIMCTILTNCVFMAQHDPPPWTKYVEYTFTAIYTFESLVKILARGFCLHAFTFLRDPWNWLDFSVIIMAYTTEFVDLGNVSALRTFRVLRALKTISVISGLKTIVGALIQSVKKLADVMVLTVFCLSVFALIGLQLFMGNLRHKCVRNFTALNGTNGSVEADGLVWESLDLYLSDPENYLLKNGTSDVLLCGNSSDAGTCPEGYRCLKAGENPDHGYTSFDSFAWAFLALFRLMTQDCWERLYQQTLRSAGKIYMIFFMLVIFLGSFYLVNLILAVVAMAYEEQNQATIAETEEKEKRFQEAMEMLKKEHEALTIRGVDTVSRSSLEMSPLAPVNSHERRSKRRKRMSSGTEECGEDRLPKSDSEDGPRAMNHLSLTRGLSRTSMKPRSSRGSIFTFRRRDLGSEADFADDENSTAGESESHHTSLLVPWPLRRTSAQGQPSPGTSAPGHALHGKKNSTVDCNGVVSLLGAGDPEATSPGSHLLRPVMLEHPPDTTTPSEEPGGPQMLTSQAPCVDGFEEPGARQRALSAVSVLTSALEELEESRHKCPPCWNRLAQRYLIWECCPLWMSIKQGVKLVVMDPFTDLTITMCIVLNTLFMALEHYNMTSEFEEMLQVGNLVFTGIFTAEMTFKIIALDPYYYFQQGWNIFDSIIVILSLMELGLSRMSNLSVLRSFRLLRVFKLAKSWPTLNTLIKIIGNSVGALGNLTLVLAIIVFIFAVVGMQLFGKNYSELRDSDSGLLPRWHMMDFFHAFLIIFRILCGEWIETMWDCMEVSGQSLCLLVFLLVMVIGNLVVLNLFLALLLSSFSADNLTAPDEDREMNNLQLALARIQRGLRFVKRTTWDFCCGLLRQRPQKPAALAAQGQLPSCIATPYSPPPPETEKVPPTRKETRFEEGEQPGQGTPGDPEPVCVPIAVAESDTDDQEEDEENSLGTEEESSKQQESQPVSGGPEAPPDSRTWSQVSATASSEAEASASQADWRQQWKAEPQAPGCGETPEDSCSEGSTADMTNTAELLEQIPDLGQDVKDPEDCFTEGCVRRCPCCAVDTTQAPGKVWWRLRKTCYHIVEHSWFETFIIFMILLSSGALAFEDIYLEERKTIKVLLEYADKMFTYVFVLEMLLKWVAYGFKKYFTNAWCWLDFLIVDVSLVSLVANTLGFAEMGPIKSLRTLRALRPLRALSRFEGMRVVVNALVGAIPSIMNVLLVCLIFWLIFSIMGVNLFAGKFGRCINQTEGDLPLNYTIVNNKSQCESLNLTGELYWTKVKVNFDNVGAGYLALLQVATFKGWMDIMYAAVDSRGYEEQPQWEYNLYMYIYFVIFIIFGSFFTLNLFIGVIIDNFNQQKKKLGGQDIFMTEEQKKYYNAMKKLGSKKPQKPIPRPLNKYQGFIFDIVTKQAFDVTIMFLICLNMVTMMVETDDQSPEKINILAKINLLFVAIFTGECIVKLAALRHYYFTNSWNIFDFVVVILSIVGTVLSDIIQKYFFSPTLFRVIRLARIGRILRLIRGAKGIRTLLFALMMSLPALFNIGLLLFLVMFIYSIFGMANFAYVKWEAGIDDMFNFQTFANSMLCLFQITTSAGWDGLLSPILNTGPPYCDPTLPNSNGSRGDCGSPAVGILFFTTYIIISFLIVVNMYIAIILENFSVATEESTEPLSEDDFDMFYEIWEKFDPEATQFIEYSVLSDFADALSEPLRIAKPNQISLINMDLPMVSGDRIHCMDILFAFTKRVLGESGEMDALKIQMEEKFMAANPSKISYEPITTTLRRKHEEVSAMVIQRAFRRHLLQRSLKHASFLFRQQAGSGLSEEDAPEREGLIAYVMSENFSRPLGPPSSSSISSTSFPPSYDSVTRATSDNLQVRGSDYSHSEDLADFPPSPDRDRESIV

inhibition [6] [%]	pIC50 [7]	Structure (SMILES)	pIC50 [1]	other results
–	–	COc1cc(C(=O)NS(C)(=O)=O)ccc1-c1cnc(Oc2cc(Cl)cc(Cl)c2)c(C#N)c1	4.79	clearance [2]: 30 mL/min/kg; fraction unbound at 0.75 h, 5 µM [3]: < 0.001; microsomal CLint at 1 µM (in vitro [4]): 39 µL/min/mg; microsomal CLint at 1 µM (in vitro [5]): 15 µL/min/mg
< 5	–	CS(=O)(=O)NC(=O)c1cc(-c2ccc(Cl)c(Cl)c2)on1	–	–
–	–	COc1cc(C(=O)NS(C)(=O)=O)ccc1-c1cnc(Oc2cc(F)ccc2F)c(Cl)c1	4.63	microsomal CLint at 1 µM (in vitro [4]): < 14 µL/min/mg; microsomal CLint at 1 µM (in vitro [5]): 33 µL/min/mg
–	6.80	COc1cc(C(=O)NS(C)(=O)=O)ccc1-c1cnc(Sc2cccc(C)c2)c(Cl)c1	–	microsomal CLint at 1 µM (in vitro [4]): 199 µL/min/mg; microsomal CLint at 1 µM (in vitro [5]): < 14 µL/min/mg
< 5	–	CS(=O)(=O)NC(=O)C1CC(=O)N(c2ccc(Cl)c(Cl)c2)C1 (stereo not drawn)	–	–
–	6.85	CC(C)COc1ncc(-c2ccc(C(=O)NS(C)(=O)=O)cc2OC(F)(F)F)cc1Cl	5.43	microsomal CLint at 1 µM (in vitro [4]): > 399 µL/min/mg; microsomal CLint at 1 µM (in vitro [5]): < 14 µL/min/mg
< 5	–	CS(=O)(=O)NC(=O)CCc1ccc(Cl)c(Cl)c1	–	–
< 5	–	CS(=O)(=O)NC(=O)C1CC(=O)N(Cc2ccc(Cl)c(Cl)c2)C1 (stereo not drawn)	–	–
–	< 4.38	CC(C)COc1ncc(-c2ccc(C(=O)NS(C)(=O)=O)c(Cl)c2)cc1Cl	–	microsomal CLint at 1 µM (in vitro [4]): 26 µL/min/mg; microsomal CLint at 1 µM (in vitro [5]): < 14 µL/min/mg
< 5	–	CS(=O)(=O)NC(=O)C1CCN(C(=O)c2ccc(Cl)c(Cl)c2)C1 (stereo not drawn)	–	–
–	6.70	COc1cc(C(=O)NS(C)(=O)=O)ccc1-c1cnc(OCC2(C)CC2)c(Cl)c1	5.03	microsomal CLint at 1 µM (in vitro [4]): < 14 µL/min/mg; microsomal CLint at 1 µM (in vitro [5]): < 14 µL/min/mg
–	6.96	COc1cc(C(=O)NS(C)(=O)=O)c(F)cc1-c1cnc(OC2CCC2)c(Cl)c1	–	–
–	5.79	CC(C)COc1ncc(-c2ccc(C(=O)NS(C)(=O)=O)cc2C#N)cc1Cl	4.62	microsomal CLint at 1 µM (in vitro [4]): 20 µL/min/mg; microsomal CLint at 1 µM (in vitro [5]): < 14 µL/min/mg
< 5	–	CS(=O)(=O)NC(=O)c1ccc(=O)n(Cc2ccc(Cl)c(Cl)c2)c1	–	–
–	6.18	CC(C)COc1ncc(-c2ccc(C(=O)NS(C)(=O)=O)cc2F)cc1Cl	4.64	microsomal CLint at 1 µM (in vitro [4]): 27 µL/min/mg; microsomal CLint at 1 µM (in vitro [5]): 22 µL/min/mg
< 5	–	CS(=O)(=O)NC(=O)CSCc1ccc(Cl)c(Cl)c1	–	–
< 5	–	CS(=O)(=O)NC(=O)C(=O)c1cc(-c2ccc(Cl)c(Cl)c2)on1	–	–
< 5	–	CS(=O)(=O)NC(=O)CSCC(=O)Nc1ccc(Cl)c(Cl)c1	–	–
–	5.91	CC(C)COc1ncc(-c2c(F)cc(C(=O)NS(C)(=O)=O)cc2F)cc1Cl	–	–
–	5.81	CS(=O)(=O)NC(=O)c1ccc2c(-c3ccc(C(F)(F)F)c(Cl)c3)nccc2c1	< 4.52	pKi [8]: < 4.52
–	–	CN(C)CCOC(c1ccccc1)c1ccccc1	–	inhibition (Mus musculus): Active
–	6.13	CS(=O)(=O)NC(=O)c1cc(F)c(Oc2ccc(Cl)c(Cl)c2)cc1F	< 4.52	pKi [8]: < 4.52
–	4.97	CS(=O)(=O)NC(=O)c1ccc(-c2ccc(Cl)c(Cl)c2)cc1	< 4.38	pKi [8]: < 4.52
–	6.23	O=S(=O)(Nc1ncns1)c1ccc2c(-c3ccc(C(F)(F)F)c(Cl)c3)nccc2c1	4.57	pKi [8]: 5.70
< 5	–	CS(=O)(=O)NC(=O)c1cscc1SCc1ccc(Cl)c(Cl)c1	–	–
< 5	–	CS(=O)(=O)NC(=O)c1csc(Nc2ccc(Cl)c(Cl)c2)n1	–	–
< 5	–	CS(=O)(=O)NC(=O)Cc1ccc(NS(=O)(=O)c2ccc(Cl)c(Cl)c2)cc1	–	–
< 5	–	CS(=O)(=O)NC(=O)c1ccc2nc(-c3ccc(Cl)c(Cl)c3)cn2c1	–	–
